Positions count from the first letter of the chain named. Names may count otherwise.
Key:
[1] = tested on: full-length RNF146 or RNF146(RING-WWE); assay: E2~Ub/lysine reactivity assay with UbcH5; assay type: biochemical, human; settings: for activation of Ub transfer from UbcH5~Ub to lysine: ligand added to full-length RNF146 or RING-WWE fragment, not RING-only construct
In short: (§1)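 Mouse RNF146(RING-WWE) (residues 30–183), made from a GST-tagged construct with TEV cleavage, or His6-T7-tagged full-length RNF146. UbcH5~Ub was charged by wheat E1 (1.5 μM) with 100 μM E2, 200 μM K0 Ub, 2.5 mM MgCl2 and 2 mM ATP in PBS at 37 °C for 30 min, then SEC-purified. Final: 25 μM E2, 4 or 8 μM E3, ± iso-ADPr. Started with 40 mM L-lysine at 35 °C; sampled 1–15 min; non-reducing SDS-PAGE, Coomassie/Oriole stain.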

RNF146(RING-WWE) K61D = assay: E2~Ub/lysine reactivity assay, K61D mutant; assay type: biochemical, mouse; settings: 8 μM E3, 25 μM iso-ADPr
In short: as §1

K61D RNF146(RING-WWE) = molecular target: T1, K61D RNF146(RING-WWE) (Mus musculus, UniProt Q9CZW6, K63D); assay: ITC, iso-ADPr binding to K61D RNF146; settings: 25 °C, K61D mutant
T1 sequence (Q9CZW6 32-185 K63D): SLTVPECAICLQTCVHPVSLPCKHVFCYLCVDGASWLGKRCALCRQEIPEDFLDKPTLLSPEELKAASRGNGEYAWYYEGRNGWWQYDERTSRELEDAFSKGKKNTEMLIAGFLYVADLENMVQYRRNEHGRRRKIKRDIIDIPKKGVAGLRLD
In short: (§2)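 Calorimetry at 25 °C on untagged mouse RNF146(RING-WWE), wild type or site-directed mutants. Protein and iso-ADPr were exchanged by Superdex 75 SEC into 20 mM HEPES pH 7.5, 150 mM NaCl, 1 mM DTT. Cell held ~15–20 μM protein. Ligand ~500 μM in the same buffer. Both were degassed. Injections of 5 μL every 5 min, 25–40 total. Kd came from a one-site model fit.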

[2] = molecular target: T2, RNF146(RING-WWE) (residues 30–183) (Mus musculus, UniProt Q9CZW6); assay: ITC, iso-ADPr binding to WT RNF146
T2 sequence (Q9CZW6 32-185): T1 sequence (Q9CZW6 32-185 K63D) with D32K

RNF146 WWE domain alone = settings: previously published; cited from earlier work
K61A RNF146(RING-WWE) = molecular target: T3, K61A RNF146(RING-WWE) (Mus musculus, UniProt Q9CZW6, K63A); assay: ITC, iso-ADPr binding to K61A RNF146; settings: 25 °C, K61A mutant
T3 sequence (Q9CZW6 32-185 K63A): T1 sequence (Q9CZW6 32-185 K63D) with D32A
In short: as §2

RNF146 WWE domain = settings: cited from earlier work
TNKS(5ARC) [3] = molecular target: T4, TNKS(5ARC) (human, UniProt O95271 173-961); assay: pull-down
T4 sequence (looked up): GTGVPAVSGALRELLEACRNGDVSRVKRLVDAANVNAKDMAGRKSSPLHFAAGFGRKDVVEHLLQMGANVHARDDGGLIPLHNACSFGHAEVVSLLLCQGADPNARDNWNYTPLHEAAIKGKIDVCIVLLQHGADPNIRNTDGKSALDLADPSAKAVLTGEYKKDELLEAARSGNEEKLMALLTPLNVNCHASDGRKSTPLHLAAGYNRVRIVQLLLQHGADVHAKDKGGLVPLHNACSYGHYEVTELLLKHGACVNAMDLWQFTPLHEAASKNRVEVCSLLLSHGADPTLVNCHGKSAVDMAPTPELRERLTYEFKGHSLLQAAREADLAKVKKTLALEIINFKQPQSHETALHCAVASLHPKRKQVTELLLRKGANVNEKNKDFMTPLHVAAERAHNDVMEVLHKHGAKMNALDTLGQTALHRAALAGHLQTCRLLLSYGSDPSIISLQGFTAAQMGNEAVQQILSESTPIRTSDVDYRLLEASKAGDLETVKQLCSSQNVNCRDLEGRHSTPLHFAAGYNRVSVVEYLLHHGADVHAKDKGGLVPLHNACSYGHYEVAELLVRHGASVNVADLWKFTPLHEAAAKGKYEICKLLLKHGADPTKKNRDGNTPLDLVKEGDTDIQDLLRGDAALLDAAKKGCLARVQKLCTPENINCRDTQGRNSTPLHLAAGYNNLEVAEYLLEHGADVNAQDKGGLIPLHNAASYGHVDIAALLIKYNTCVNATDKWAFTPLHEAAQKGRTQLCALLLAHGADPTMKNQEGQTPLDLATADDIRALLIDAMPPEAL

TNKS(5ARC) [4] = molecular target: T4, TNKS(5ARC); assay: SEC-MALS
[5] = molecular target: T5, Full-length mouse tankyrase-1 (mouse, UniProt Q6PFX9 1-1320); assay: pull-down
T5 sequence (looked up): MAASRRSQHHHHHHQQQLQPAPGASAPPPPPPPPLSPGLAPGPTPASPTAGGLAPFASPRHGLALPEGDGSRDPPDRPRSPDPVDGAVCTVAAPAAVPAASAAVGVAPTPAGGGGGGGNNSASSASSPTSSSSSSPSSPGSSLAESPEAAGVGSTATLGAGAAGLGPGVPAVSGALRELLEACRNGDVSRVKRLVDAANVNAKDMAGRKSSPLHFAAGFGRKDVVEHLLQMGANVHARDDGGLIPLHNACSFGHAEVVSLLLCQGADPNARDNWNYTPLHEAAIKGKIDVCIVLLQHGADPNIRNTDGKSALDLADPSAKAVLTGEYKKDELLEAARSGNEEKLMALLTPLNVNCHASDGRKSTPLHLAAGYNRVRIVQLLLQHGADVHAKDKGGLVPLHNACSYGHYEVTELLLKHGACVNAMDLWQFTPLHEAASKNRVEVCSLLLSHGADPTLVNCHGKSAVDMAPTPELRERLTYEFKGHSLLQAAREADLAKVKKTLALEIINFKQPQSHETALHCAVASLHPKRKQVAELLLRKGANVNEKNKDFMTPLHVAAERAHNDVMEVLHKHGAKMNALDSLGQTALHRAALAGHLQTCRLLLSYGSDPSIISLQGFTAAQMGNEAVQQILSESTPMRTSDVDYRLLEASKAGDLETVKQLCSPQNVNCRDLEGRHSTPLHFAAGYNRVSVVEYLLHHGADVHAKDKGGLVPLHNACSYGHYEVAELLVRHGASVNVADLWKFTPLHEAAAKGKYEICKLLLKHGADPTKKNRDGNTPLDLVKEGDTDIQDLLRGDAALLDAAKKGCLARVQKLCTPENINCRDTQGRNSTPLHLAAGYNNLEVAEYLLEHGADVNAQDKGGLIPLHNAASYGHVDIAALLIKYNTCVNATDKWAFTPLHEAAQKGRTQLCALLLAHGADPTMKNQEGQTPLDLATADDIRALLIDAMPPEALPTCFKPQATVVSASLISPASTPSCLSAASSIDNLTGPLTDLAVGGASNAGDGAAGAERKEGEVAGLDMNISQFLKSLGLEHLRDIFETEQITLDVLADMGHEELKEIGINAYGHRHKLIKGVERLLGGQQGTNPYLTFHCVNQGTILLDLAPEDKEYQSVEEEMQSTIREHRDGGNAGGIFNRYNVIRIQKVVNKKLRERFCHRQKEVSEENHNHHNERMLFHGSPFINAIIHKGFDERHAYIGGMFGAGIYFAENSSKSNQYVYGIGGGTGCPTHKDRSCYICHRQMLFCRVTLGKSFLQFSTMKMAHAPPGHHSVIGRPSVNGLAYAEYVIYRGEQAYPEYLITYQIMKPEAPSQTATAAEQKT

## Nc1ncnc2c1ncn2[C@@H]1O[C@H](COP(=O)(O)O)[C@@H](O)[C@H]1O[C@@H]1O[C@H](COP(=O)(O)O)[C@@H](O)[C@H]1O [iso-ADPr]
[1]; 3 min after lysine addition, 1.2 equiv.
  iso-ADPr concentration up to which the rate of E2~Ub/lysine reactivity increases: 5 µM
[1]
  activation of Ub transfer from UbcH5~Ub to lysine: robust activation
RNF146(RING-WWE) K61D
  activation of E2~Ub/lysine reactivity: not activated
K61D RNF146(RING-WWE)
  Kd: 457 nM
[2]; ITC, 25 °C, one-site model
  Kd: 39 nM
[2]; ratio of Kd 39 nM vs 372 nM
  binding to RNF146(RING-WWE) relative to the WWE domain alone: ten times tighter
RNF146 WWE domain alone
  Kd: 372 nM
K61A RNF146(RING-WWE)
  Kd: 214 nM

## Nc1ncnc2c1ncn2[C@@H]1O[C@H](COP(=O)(O)OP(=O)(O)OC[C@H]2OC(O)[C@H](O)[C@@H]2O)[C@@H](O)[C@H]1O (stereo partly shown) [ADPr, ADP-ribose]
RNF146 WWE domain
  binding to WWE domain: does not bind

## poly(ADP-ribose) [PAR]
[1]
  activation of Ub transfer from UbcH5~Ub to lysine: robust activation

B1: GST-RNF146(1–205) (domain or fragment, human, UniProt Q9NTX7-2 1-205, looked up)
chain: MAGCGEIDHSINMLPTNRKANESCSNTAPSLTVPECAICLQTCVHPVSLPCKHVFCYLCVKGASWLGKRCALCRQEIPEDFLDKPTLLSPEELKAASRGNGEYAWYYEGRNGWWQYDERTSRELEDAFSKGKKNTEMLIAGFLYVADLENMVQYRRNEHGRRRKIKRDIIDIPKKGVAGLRLDCDANTVNLARESSADGADSVSA
TNKS(5ARC) [3]
  binding result: binds

B2: GST-RNF146 G337V/G338V (natural protein, human, UniProt Q9NTX7-2 1-358, looked up)
chain: MAGCGEIDHSINMLPTNRKANESCSNTAPSLTVPECAICLQTCVHPVSLPCKHVFCYLCVKGASWLGKRCALCRQEIPEDFLDKPTLLSPEELKAASRGNGEYAWYYEGRNGWWQYDERTSRELEDAFSKGKKNTEMLIAGFLYVADLENMVQYRRNEHGRRRKIKRDIIDIPKKGVAGLRLDCDANTVNLARESSADGADSVSAQSGASVQPLVSSVRPLTSVDGQLTSPATPSPDASTSLEDSFAHLQLSGDNTAERSHRGEGEEDHESPSSGRVPAPDTSIEETESDASSDSEDVSAVVAQHSLTQQRLLVSNANQTVPDRSDRSGTDRSVAGVVTVSVSVRSRRPDGQCTVTEV
TNKS(5ARC) [3]
  binding result: binds

B3: GST-RNF146 G199V (natural protein, human, UniProt Q9NTX7-2 1-358, looked up)
chain: B2 chain with G199V, V337G, V338G
TNKS(5ARC) [3]
  binding result: binds

B4: His6-T7-RNF146 (full-length) (natural protein, human, UniProt Q9NTX7-2 1-358, looked up)
chain: B2 chain with V337G, V338G
TNKS(5ARC) [4]
  binding result: binds

B5: GST-RNF146 (full-length, wt) (natural protein, human, UniProt Q9NTX7-2 1-358, looked up)
chain: B2 chain with V337G, V338G
TNKS(5ARC) [3]
  binding result: binds

B6: GST-RNF146-R163A (natural protein, human, UniProt Q9NTX7-2 1-358, looked up)
chain: B2 chain with R163A, V337G, V338G
[5]
  binding result: binds
